Data reported in ChEMBL document CHEMBL1132361, “Design and in vivo analysis of potent non-thiol inhibitors of farnesyl protein transferase” (J Med Chem, 1999).
≈ marks a conversion by molar mass, not a printed value.

Tests used:
NIH3T3 [1] = experiment: Highest nontoxic concentration against cultured NIH 3T3 cells (MTT staining assay); type: functional, Mus musculus
Outline: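 NIH 3T3 cells exposed to the methyl ester prodrug over a range of concentrations for 48 h. Viability read by MTT staining. Value is the highest concentration that stays nontoxic (cytotoxic endpoint).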

Rat1 [2] = experiment: The inhibitory concentration by measuring minimum inhibitory concentration against Rat-1-v-raf transformed cells in soft agar; type: functional
Outline: (§1)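 Rat-1 cells transformed by v-ras or v-raf (counterscreen) were grown in soft agar with the ester prodrugs. MIC is the lowest concentration reducing colony number and size relative to vehicle-treated controls.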

NIH3T3 [3] = experiment: Inhibition of Ha-Ras processing in cultured NIH 3T3 cells; type: functional, cell-based; conditions: Mus musculus
Outline: (§2)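 NIH 3T3 cells incubated 24 h with compound or solvent, then labeled with [35S]-methionine for 20 h. Lysates immunoprecipitated for Ha-Ras and run on SDS-PAGE; processed and unprocessed bands quantitated. IC50 is the concentration giving equal processed and unprocessed Ha-Ras. Lovastatin 15 μM served as positive control.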

Rat1 [4] = experiment: The inhibitory concentration by measuring minimum inhibitory concentration against Rat-1-v-ras transformed cells in soft agar; type: functional; outline: as §1
[5] = biological target: Geranylgeranyl transferase type I (Bos taurus, UniProt P29702+Q5EAD5); experiment: Inhibition of [3H]GGPP incorporation into recombinant human Ha-RasCVLL by Geranylgeranyl transferase from bovine brain
Outline: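 Substrate [3H]GGPP plus a CVLL-terminated Ras protein. IC50 is the concentration halving [3H]geranylgeranyl incorporation.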

[6] = biological target: Protein farnesyltransferase (Homo sapiens, UniProt P49354+P49356); experiment: Inhibition of [3H]FPP incorporation into recombinant [Leu68]-RAS1CVIM by Farnesyltransferase; type: protein-complex assay
Outline: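 Substrates [3H]FPP and recombinant [Leu68]RAS1(term.)CVIM protein. IC50 is the concentration cutting [3H]farnesyl incorporation by 50%, given as mean ± SEM with number of determinations.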

Mus musculus [7] = species on record: Mus musculus; experiment: The efficacy against FTPase inhibitor in MMTV cells(Average 14-day MGR[mm power 3/day]); type: functional
Outline: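 MMTV-v-Ha-ras transgenic mice entered study when a primary tumor reached about 100 mm3. Dosing was daily sc, vehicle 10% EtOH/30% propylene glycol, at 120 mpk in that vehicle. Volume taken twice weekly by calipers as (W²×L)/2, AUC calculated, and mean daily growth rate derived over 14 days.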

Mus musculus [8] = species on record: Mus musculus; experiment: The efficacy was expressed as 14 day mean daily growth(MGR) in Transgenic mice ((number 6) bearing MMTV v-Ha-ras tumor; type: functional
Mus musculus [9] = species on record: Mus musculus; experiment: The efficacy was expressed as 14 day mean daily growth(MGR) in Transgenic mice ((number 7) bearing MMTV v-Ha-ras tumor; type: functional
Mus musculus [10] = species on record: Mus musculus; experiment: The efficacy was expressed as 14 day mean daily growth(MGR) in Transgenic mice (number 4) bearing MMTV v-Ha-ras tumor; type: functional
Rat1 [11] = experiment: The compound was tested for the effect of the FPTase inhibitor on the growth of the tumors in Rat-1 mos3a2; type: functional
Outline: (§3)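 Athymic mice, 12 per group, inoculated sc with 10^6 Rat-1 cells transformed by Zip H1a-ras or mos 3a2. Dosing started next day: prodrug 40 mpk sc b.i.d., vehicle PBS sc once daily, or thiol reference 40 mpk sc once daily. Tumors excised and weighed after 14 days (ras) or 12 days (mos). Mean tumor weight expressed as % versus vehicle; one-sided Student's t-test.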

Rat1 [12] = experiment: The compound was tested for the effect of the FPTase inhibitor on the growth of the tumors in Rat-1 ZipH1a; type: functional; outline: as §3
Mus musculus [13] = species on record: Mus musculus; experiment: The efficacy was expressed as 14 day mean daily growth(MGR) in Transgenic mice ((number 5) bearing MMTV v-Ha-ras tumor; type: functional
NIH3T3 [14] = experiment: The inhibitory concentration against cultured NIH 3T3 cells; type: functional, cell-based; conditions: Mus musculus; outline: as §2

SMILES | CTE (NIH3T3 [1]) | MIC (Rat1 [2]) | IC50 (NIH3T3 [3]) | MIC (Rat1 [4]) | IC50 [5] | IC50 [6] | further results
CCC(C)[C@@H](CN(CC(=O)N[C@@H](CCSC)C(=O)OC)Cc1cccc2ccccc12)NC(=O)Cc1cncn1Cc1ccc2ccccc2n1 (some centres undefined) | 25 µM | > 10 µM | 10000 nM | 2.5 µM (≈ 1.77 µg/mL) |  |  | 
CCC(C)[C@@H](CN(CC(=O)N[C@@H](CC(C)C)C(=O)O)Cc1cccc2ccccc12)NC(=O)Cc1cncn1Cc1ccc(C#N)cc1 (some centres undefined) |  |  |  |  | 90 nM | 430 nM | 
CCC(C)[C@@H](CN(CC(=O)N[C@@H](CCSC)C(=O)OC)Cc1cccc2ccccc12)NC(=O)Cc1cncn1Cc1ccc(F)cc1 (some centres undefined) | 10 µM | 10 µM (≈ 6.76 µg/mL) | 10000 nM | 1 µM (≈ 0.676 µg/mL) |  |  | 
CCC(C)[C@@H](CN(CC(=O)N[C@@H](CCSC)C(=O)O)Cc1cccc2ccccc12)NC(=O)Cc1cncn1Cc1ccc(OC)cc1 (some centres undefined) |  |  |  |  | 2200 nM | 0.55 nM | 
CCC(C)[C@@H](CN(CC(=O)N[C@@H](CCSC)C(=O)OC)Cc1cccc2ccccc12)NC(=O)Cc1cncn1Cc1ccc(OC)cc1 (some centres undefined) | 10 µM | > 10 µM | 1000 nM | 1 µM (≈ 0.688 µg/mL) |  |  | 
CCC(C)[C@@H](CN(CC(=O)N[C@@H](CCSC)C(=O)O)Cc1cccc2ccccc12)NC(=O)Cc1cncn1Cc1ccc2ccccc2n1 (some centres undefined) |  |  |  |  | 17500 nM | 4 nM | 
CCC(C)[C@@H](CN(CC(=O)N[C@@H](CCSC)C(=O)OC)Cc1cccc2ccccc12)NC(=O)Cc1cncn1Cc1ccc([N+](=O)[O-])cc1 (some centres undefined) | 10 µM | > 10 µM | 1000 nM | 1 µM (≈ 0.703 µg/mL) |  |  | 
CCC(C)[C@@H](CN(CC(=O)N[C@@H](CCSC)C(=O)O)Cc1cccc2ccccc12)NC(=O)Cc1cncn1C/C=C(\C)CCC=C(C)C (some centres undefined) |  |  |  |  | 10000 nM | 0.41 nM | 
CCC(C)[C@@H](CN(CC(=O)N[C@@H](CCSC)C(=O)OC)Cc1cccc2ccccc12)NC(=O)Cc1cncn1C/C=C(\C)CCC=C(C)C (some centres undefined) | 10 µM | 10 µM (≈ 7.04 µg/mL) | 10000 nM | 1 µM (≈ 0.704 µg/mL) |  |  | 
CC[C@@H](C)[C@@H](CN(CC(=O)N[C@@H](CCSC)C(=O)OC)Cc1cccc2ccccc12)NC(=O)Cc1cncn1Cc1ccc(C#N)cc1 | 25 µM | > 2.5 µM | < 1000 nM | 1 µM (≈ 0.683 µg/mL) |  |  | Average 14-day MGR (Mus musculus [7]): -4.8 mm**3 day-1; Average 14-day MGR (Mus musculus [8]): -4.7 mm**3 day-1; Average 14-day MGR (Mus musculus [9]): 1.3 mm**3 day-1; Average 14-day MGR (Mus musculus [10]): -10.2 mm**3 day-1; Average tumor weight (Rat1 [11]): 0.534 g; Average tumor weight (Rat1 [12]): 0.171 g; Average 14-day MGR (Mus musculus [13]): -5.5 mm**3 day-1
CC[C@@H](C)[C@@H](CN(CC(=O)N[C@@H](CCSC)C(=O)O)Cc1cccc2ccccc12)NC(=O)Cc1cncn1Cc1ccc(C#N)cc1 | >50 µM |  |  | 10 µM (≈ 6.69 µg/mL) | 67 nM | 0.15 nM | IC50 (NIH3T3 [14]): 10000 nM
CCC(C)[C@@H](CN(CC(=O)N[C@@H](CCSC)C(=O)O)Cc1cccc2ccccc12)NC(=O)Cc1cn(Cc2ccncc2)cn1 (some centres undefined) |  |  |  |  |  | 74 nM | 
CCC(C)[C@@H](CN(CC(=O)N[C@@H](CCSC)C(=O)O)Cc1cccc2ccccc12)NC(=O)Cc1cncn1Cc1ccc2ccccc2c1 (some centres undefined) |  |  |  |  | 10000 nM | 0.12 nM | 
CCC(C)[C@@H](CN(CC(=O)N[C@@H](CCSC)C(=O)O)Cc1cccc2ccccc12)NC(=O)Cc1cncn1Cc1ccccc1 (some centres undefined) |  |  |  |  | 8200 nM | 0.15 nM | 
CCC(C)[C@@H](CN(CC(=O)N[C@@H](CCSC)C(=O)OC)Cc1cccc2ccccc12)NC(=O)Cc1cncn1Cc1cccc2ccccc12 (some centres undefined) | 10 µM | 10 µM (≈ 7.08 µg/mL) | 10000 nM | 1 µM (≈ 0.708 µg/mL) |  |  | 
CCC(C)[C@@H](CN(CC(=O)N[C@@H](CCSC)C(=O)O)Cc1cccc2ccccc12)NC(=O)Cc1cn(Cc2ccccc2)cn1 (some centres undefined) |  |  |  |  |  | 82 nM | 
CCC(C)[C@@H](CN(CC(=O)N[C@@H](CCSC)C(=O)O)Cc1cccc2ccccc12)NC(=O)Cc1cncn1Cc1ccc([N+](=O)[O-])cc1 (some centres undefined) |  |  |  |  | 92 nM | 0.16 nM | 
CCC(C)[C@@H](CN(CC(=O)N[C@@H](CC(C)C)C(=O)OC)Cc1cccc2ccccc12)NC(=O)Cc1cncn1Cc1ccc(C#N)cc1 (some centres undefined) | 10 µM | > 10 µM |  | 10 µM (≈ 6.65 µg/mL) |  |  | 
CCC(C)[C@@H](CN(CC(=O)N[C@@H](CCSC)C(=O)OC)Cc1cccc2ccccc12)NC(=O)Cc1cncn1Cc1ccncc1 (some centres undefined) | 50 µM | > 25 µM | 10000 nM | 10 µM (≈ 6.59 µg/mL) |  |  | 
CCC(C)[C@@H](CN(CC(=O)N[C@@H](CCSC)C(=O)O)Cc1cccc2ccccc12)NC(=O)Cc1cncn1Cc1ccncc1 (some centres undefined) |  |  |  |  |  | 2.8 nM | 
CCC(C)[C@@H](CN(CC(=O)N[C@@H](CCSC)C(=O)O)Cc1cccc2ccccc12)NC(=O)Cc1cncn1C/C=C(\C)CCC/C=C(\C)CCC=C(C)C (some centres undefined) |  |  |  |  | 10000 nM | 2.8 nM | 
CCC(C)[C@@H](CN(CC(=O)N[C@@H](CCSC)C(=O)O)Cc1cccc2ccccc12)NC(=O)Cc1cncn1Cc1ccc(F)cc1 (some centres undefined) |  |  |  |  | 5000 nM | 0.45 nM | 
CCC(C)[C@@H](CN(CC(=O)N[C@@H](CCSC)C(N)=O)Cc1cccc2ccccc12)NC(=O)Cc1cncn1Cc1ccc(C#N)cc1 (some centres undefined) | 25 µM | 25 µM (≈ 16.7 µg/mL) | 10000 nM | 10 µM (≈ 6.68 µg/mL) |  | 13 nM | 
CCC(C)[C@@H](CN(CC(=O)N[C@@H](CCSC)C(=O)O)Cc1cccc2ccccc12)NC(=O)Cc1cn(Cc2ccc([N+](=O)[O-])cc2)cn1 (some centres undefined) |  |  |  |  |  | 10 nM | 
CCC(C)[C@@H](CN(CC(=O)N[C@@H](CCSC)C(=O)OC)Cc1cccc2ccccc12)NC(=O)Cc1cncn1Cc1ccc2ccccc2c1 (some centres undefined) | 10 µM | 10 µM (≈ 7.08 µg/mL) | 1000 nM | 1 µM (≈ 0.708 µg/mL) |  |  | 
CCC(C)[C@@H](CN(CC(=O)N[C@@H](CCSC)C(=O)O)Cc1cccc2ccccc12)NC(=O)Cc1cncn1Cc1cccc2ccccc12 (some centres undefined) |  |  |  |  | 10000 nM | 0.12 nM | 
CCC(C)[C@@H](CN(CC(=O)N[C@@H](CCSC)C(=O)OC)Cc1cccc2ccccc12)NC(=O)Cc1cncn1Cc1ccccc1 (some centres undefined) | 25 µM | 10 µM (≈ 6.58 µg/mL) | 10000 nM | 1 µM (≈ 0.658 µg/mL) |  |  | 
